The text below walks through data of ChEMBL document CHEMBL1125146, “The development of a novel series of (quinolin-2-ylmethoxy)phenyl-containing compounds as high-affinity leukotriene receptor antagonists. 3. Structural variation of the acidic side chain to give antagonists of enhanced potency” (J Med Chem, 1990).

Active and inactive are the calls of the source. No cut-off for these calls is given here.

Assay [1] is filed under the species Cavia porcellus. Nature of the assay: Inhibition of leukotriene-induced contractions of peripheral guinea pig lung strip. It is filed as functional, organism-based. The method in brief:
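Peripheral guinea pig lung parenchymal strips were challenged with single spasmogen concentrations (LTC4, LTD4 or LTE4), washed, equilibrated, then rechallenged with or without compound. Compound was preincubated at least 5 min before spasmogen. Each tissue served as its own control and was standardized with 1 μM histamine.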

In assay [2] the target is Cavia porcellus CysLT1 receptor. The assay can be described thus: In vitro binding affinity against cysteinyl leukotriene D4 receptor from guinea pig lung membrane.
Assay [3] concerns Cavia porcellus. Nature of the assay: Tested in vivo for LTD4-induced […] after oral administration by Dermal wheal assay method; inactive. It is filed as functional, organism-based. Put shortly:
(§1)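 Guinea pigs dosed orally, usually at a single dose, with full dose-response curves for selected compounds. Read-out was antagonism of wheal and flare from intradermal injection of 100 ng LTD4. Five or more animals per dose.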

For assay [4], the system named is Cavia porcellus. The assay can be described thus: Tested in vivo for antigen-induced systemic anaphylaxis after oral administration; inactive. It is filed as functional, organism-based.
Assay [5] relates to Cavia porcellus. The assay can be described thus: (§2) Tested in vivo for LTD4-induced […] after oral administration by Dermal wheal assay method. Also noted: concentration or dose not given beside the values. It is filed as functional. The method in brief: as §1
Assay [6] concerns Cavia porcellus. Nature of the assay: (§3) Tested in vivo for antigen-induced systemic anaphylaxis after oral administration. It is filed as functional. Also noted: concentration or dose not given beside the values.
For assay [7], the system named is Cavia porcellus. The description is as §2. It is filed as functional. Put shortly:
as §1

Assay [8] concerns Cavia porcellus. Described as §3. It is filed as functional.

As to `CC(CCC(=O)O)Cc1ccc(OCc2ccc3ccccc3n2)cc1` (stereo unspecified), the midpoint of inhibition in the assay filed under Cavia porcellus [1], the IC50, lay at 100 nM. The inhibition constant (Ki) (as a rule, the dissociation constant of the complex between target and ligand, obtained from inhibition or displacement) in assay [2] is listed as 43 nM.
Taken in the same sequence, the figures for `CC(CCc1cccc(OCc2ccc3ccccc3n2)c1)CC(=O)O` (stereo unspecified) were 800 nM and 70 nM.
Consider `O=C(O)CCCCc1ccc(OCc2ccc3ccccc3n2)cc1`, for which half-maximal inhibition in the assay listed under Cavia porcellus [1] (IC50) required 450 nM. This compound also had a Ki in assay [2] of 110 nM.
With `CCCc1c(OCC(O)COc2ccc3c(=O)cc(C(=O)O)oc3c2CCC)ccc(C(C)=O)c1O` (stereo unspecified) [FPL-55712], the ED50 result with Cavia porcellus [3] and with Cavia porcellus [4] was “inactive” in each case. Also, inhibition in the assay listed under Cavia porcellus [1] was half-maximal at 800 nM (IC50).
Turning to `CC(Cc1cccc(OCc2ccc3ccccc3n2)c1)CC(C)C(=O)O` (stereo unspecified), the IC50 (in general, the concentration that gives 50% inhibition) in the assay filed under Cavia porcellus [1] was 500 nM. In addition, the Ki in assay [2] is given as 24 nM.
`CC(CCc1nnn[nH]1)Cc1cccc(OCc2ccc3ccccc3n2)c1` (stereo unspecified) came in with a half-maximal inhibitory concentration (IC50) in the assay listed under Cavia porcellus [1] of 150 nM. The Inhibition (in general, the percentage by which the read-out fell short of the control) in the assay on Cavia porcellus [5] is on record as 40%. In addition, the Ki in assay [2] is 34 nM.
`CC(CCc1ccc(OCc2ccc3ccccc3n2)cc1)Cc1nnn[nH]1` (stereo unspecified): in the assay filed under Cavia porcellus [1], the half-inhibitory concentration (IC50) amounted to 20 nM. In addition, in assay [2], the Ki was determined as 25 nM.
Taken in the same sequence, the figures for `CC(CCC(=O)O)Cc1cccc(OCc2ccc3ccccc3n2)c1` (stereo unspecified) were 500 nM and 140 nM.
In the assay with Cavia porcellus [6], `CC(CCc1cccc(OCc2ccc3ccccc3n2)c1)Cc1nnn[nH]1` (stereo unspecified) registered an Inhibition of 27%. Besides, in the assay with Cavia porcellus [7], the ED50 – broadly, the dose at which the effect has come halfway, by size or by number of responders – was 2.8 mg/kg. Besides, the IC50 in the assay filed under Cavia porcellus [1] came out at 45 nM. The same compound returned a Ki in assay [2] of 17 nM.
For `c1ccc2nc(COc3ccc(CCCCc4nnn[nH]4)cc3)ccc2c1`, the Inhibition amounted to 100% in the assay on Cavia porcellus [6] and 38% with Cavia porcellus [5]. In the assay filed under Cavia porcellus [1], this compound yielded an IC50 of 45 nM.
`c1ccc(C(CCc2nnn[nH]2)Cc2ccc(OCc3ccc4ccccc4n3)cc2)cc1` (stereo unspecified): the half-maximal inhibitory concentration (IC50) in the assay listed under Cavia porcellus [1] is 14 nM. In assay [2], this compound yielded a Ki of 8 nM.
Regarding `CCCC(CCc1nnn[nH]1)Cc1cccc(OCc2ccc3ccccc3n2)c1` (stereo unspecified), the half-maximal inhibitory concentration (IC50) in the assay listed under Cavia porcellus [1] stood at 16 nM. For the same compound, the Inhibition in the assay on Cavia porcellus [5] was 38%. In addition, in assay [2], the inhibition constant (Ki) was found to be 11 nM.
For the compound `CCCc1c(OCCCCc2nnn[nH]2)ccc(C(C)=O)c1O` [TOMELUKAST], the ED50 with Cavia porcellus [7] and in the assay with Cavia porcellus [8] was above 30 mg/kg each time. For the same compound, inhibition in the assay listed under Cavia porcellus [1] was half-maximal at 1500 nM (IC50).
In the case of `c1ccc2nc(COc3ccc(CCC4(Cc5nnn[nH]5)CCCC4)cc3)ccc2c1`, the 50% effective dose (ED50) was 4.2 mg/kg in the assay on Cavia porcellus [7] and 2.8 mg/kg in the assay on Cavia porcellus [8]. In the assay listed under Cavia porcellus [1], this compound gave a half-maximal inhibitory concentration (IC50) of 37 nM. The same compound gave an inhibitory constant (Ki) in assay [2] of 25 nM.
In the assay filed under Cavia porcellus [1], `c1cc(OCCCc2nnn[nH]2)cc(OCc2ccc3ccccc3n2)c1` came in with an IC50 of 79 nM. The inhibition constant (Ki) in assay [2] was 42 nM.
Consider `CCCC(CCC(=O)O)Cc1ccc(OCc2ccc3ccccc3n2)cc1` (stereo unspecified), for which the ED50 in the assay on Cavia porcellus [7] was found to be 6.5 mg/kg; in the assay on Cavia porcellus [8] it was 9.7 mg/kg. The compound further showed an IC50 in the assay filed under Cavia porcellus [1] of 30 nM. In assay [2], this compound gave a Ki of 21 nM.
In the assay listed under Cavia porcellus [1], `c1ccc2nc(COc3ccc(OCCCc4nnn[nH]4)cc3)ccc2c1` had a half-maximal inhibitory concentration (IC50) of 250 nM. The same compound showed a Ki in assay [2] of 69 nM.
`CC(CCc1nnn[nH]1)Cc1ccc(OCc2ccc3ccccc3n2)cc1` (stereo unspecified): the ED50 was 2.5 mg/kg with Cavia porcellus [7] and 1.2 mg/kg in the assay with Cavia porcellus [8]. The compound also had a concentration for half-maximal inhibition (IC50) in the assay listed under Cavia porcellus [1] of 27 nM. The compound also came in with a Ki in assay [2] of 12 nM.
The compound `CCCC(CCC(=O)O)Cc1cccc(OCc2ccc3ccccc3n2)c1` (stereo unspecified) yielded a half-maximal inhibitory concentration (IC50) in the assay listed under Cavia porcellus [1] of 70 nM. For the same compound, the Ki in assay [2] was found to be 50 nM.
For `CCCC(CCc1nnn[nH]1)Cc1ccc(OCc2ccc3ccccc3n2)cc1` (stereo unspecified), the ED50 was 7.2 mg/kg in the assay on Cavia porcellus [7] and 7 mg/kg in the assay with Cavia porcellus [8]. This compound displayed an IC50 in the assay filed under Cavia porcellus [1] of 32 nM.
`O=C(O)CCCOc1ccc(OCc2ccc3ccccc3n2)cc1`: the midpoint of inhibition in the assay listed under Cavia porcellus [1], the IC50, lay at 800 nM. Further, the Ki in assay [2] was 1200 nM.
Turning to `CC(CCCc1nnn[nH]1)c1cccc(OCc2ccc3ccccc3n2)c1` (stereo unspecified), in the assay filed under Cavia porcellus [1], half-maximal inhibition (IC50) required 250 nM. The compound further showed an Inhibition in the assay with Cavia porcellus [5] of 62%. In assay [2], the Ki was found to be 31 nM.
For the compound `O=C(O)CCC(Cc1ccc(OCc2ccc3ccccc3n2)cc1)c1ccccc1` (stereo unspecified), the Inhibition in the assay with Cavia porcellus [6] worked out at 50%; in the assay with Cavia porcellus [5], 33%. Further, it took 65 nM to reach half-maximal inhibition in the assay filed under Cavia porcellus [1] (IC50). Also, the Ki in assay [2] is listed as 31 nM.
Taken in the same sequence, the figures for `c1cc(CCCCc2nnn[nH]2)cc(OCc2ccc3ccccc3n2)c1` were 83%, 16%, 105 nM and 20 nM.
Consider `O=C(O)CCCCc1cccc(OCc2ccc3ccccc3n2)c1`, for which the midpoint of inhibition in the assay listed under Cavia porcellus [1], the IC50, lay at 370 nM. The compound further displayed a Ki in assay [2] of 100 nM.
As for `c1ccc2nc(COc3ccc(CC4CCCC4Cc4nnn[nH]4)cc3)ccc2c1` (stereo unspecified), the values for the ED50 in the assay with Cavia porcellus [7] and in the assay on Cavia porcellus [8] were 10 mg/kg and 12 mg/kg, respectively. This compound had an IC50 in the assay listed under Cavia porcellus [1] of 20 nM. The same compound showed an inhibitory constant (Ki) in assay [2] of 15 nM.
As for `O=C(O)CC1(CCc2ccc(OCc3ccc4ccccc4n3)cc2)CCCC1`, the Inhibition in the assay with Cavia porcellus [6] is listed as 17%; with Cavia porcellus [5] it was 73%. This compound also returned a half-inhibitory concentration (IC50) in the assay filed under Cavia porcellus [1] of 60 nM. This compound came in with an inhibition constant Ki in assay [2] of 51 nM.
`COc1cc(C(=O)NS(=O)(=O)c2ccccc2)ccc1Cn1ncc2ccc(NC(=O)OC3CCCC3)cc21` [ICI-198615]: the Inhibition with Cavia porcellus [6] is 0%. In the assay with Cavia porcellus [7], this compound registered a median effective dose (ED50) above 30 mg/kg. This compound registered a concentration for half-maximal inhibition (IC50) in the assay listed under Cavia porcellus [1] of 0.4 nM. For the same compound, in assay [2], the Ki is 0.2 nM.
`O=C(O)CCC(Cc1cccc(OCc2ccc3ccccc3n2)c1)c1ccccc1` (stereo unspecified): the Inhibition with Cavia porcellus [6] worked out at 100%; in the assay with Cavia porcellus [5] it was 78%. In the assay filed under Cavia porcellus [1], this compound registered a concentration for half-maximal inhibition (IC50) of 56 nM. Further, the Ki in assay [2] is 52 nM.
`CC(CCCC(=O)O)c1cccc(OCc2ccc3ccccc3n2)c1` (stereo unspecified) came in with an IC50 in the assay listed under Cavia porcellus [1] of 500 nM. Further, the Ki in assay [2] is given as 90 nM.
Taken in the same sequence, the figures for `CC(CCCc1cccc(OCc2ccc3ccccc3n2)c1)C(=O)O` (stereo unspecified) were 75 nM and 85 nM.
On to `c1ccc(C(CCc2nnn[nH]2)Cc2cccc(OCc3ccc4ccccc4n3)c2)cc1` (stereo unspecified), for which half-maximal inhibition in the assay filed under Cavia porcellus [1] (IC50) was put at 24 nM. In the assay with Cavia porcellus [5], the Inhibition was determined as 61%. In assay [2], this compound showed an inhibition constant (Ki) of 14 nM.
In the case of `CC(CCCc1nnn[nH]1)c1ccc(OCc2ccc3ccccc3n2)cc1` (stereo unspecified), in the assay filed under Cavia porcellus [1], the IC50 came to 170 nM. In assay [2], this compound registered a Ki of 43 nM.
In the assay filed under Cavia porcellus [1], `O=C(O)CC1CCCC1Cc1ccc(OCc2ccc3ccccc3n2)cc1` (stereo unspecified) displayed a 50% inhibitory concentration (IC50) of 90 nM. Also, the Ki in assay [2] is 100 nM.
